Laboratory results reported in PubChem BioAssay AID624177 (Southern Research Specialized Biocontainment Screening …, 2012).
Calls of active or inactive are those of the source.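 The calls were made as follows: active = inhibition of 30% or more at any tested concentration; inactive = the rest.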

These molecules were tested against M18 aspartyl aminopeptidase (Plasmodium falciparum) (assay: PfM18AAP aspartyl aminopeptidase inhibitors, dose response, biochemical, QFRET fluorogenic substrate, set 2 (AID 624177)). Settings: recombinant PfM18AAP, H-Glu-NHMec fluorogenic substrate cleavage.
Method in brief: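 Test system: purified recombinant P. falciparum M18 aspartyl aminopeptidase (rPFM18AAP). Amount: 5 µg/mL rPFM18AAP. Schedule: 90 min reaction, room temperature. Measured by: fluorescence at 370/460 nm. Benchmarks: no-enzyme background control.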
`CCN(CCc1ccc(O)c(O)c1)c1c2ccccc2nc2ccccc12` showed an IC50 of 16.9 µM.
`CC(Cc1ccc(O)c(O)c1)Nc1ccnc2ccccc12` (centres undefined) was tested, and the IC50 was 16.6 µM.
For `Cc1cccc2c(NCCc3ccc(O)c(O)c3)ccnc12`, the IC50 was 14.5 µM.
`CN(CCc1ccc(O)c(O)c1)c1ccnc2cc(Cl)ccc12` was tested, and the IC50 was 8.46 µM.
With `CN(CCc1ccc(O)c(O)c1)c1ccnc2c(F)cccc12` the IC50 was 8.76 µM.
`CN(CCc1ccc(O)c(O)c1)c1ncnc2ccccc12` showed an IC50 of 7.69 µM.
Work on `Cc1cc(N(C)CCc2ccc(O)c(O)c2)c2ccccc2n1` yielded an IC50 of 11.9 µM.
`Oc1ccc(C2CCCN(c3ccnc4ccccc34)C2)cc1O` (centres undefined) was tested, and the IC50 was 7.32 µM.
For `Oc1ccc(C2CCN(c3ccnc4ccccc34)CC2)cc1O`, the IC50 was 4.6 µM.
Work on `CC(C)(CNc1ccnc2ccccc12)c1ccc(O)c(O)c1` yielded an IC50 of 47.6 µM.
`Oc1ccc(CCCNc2c3c(nc4ccccc24)CCCC3)cc1O` showed an IC50 of 10.8 µM.
`Cc1cccc2c(N(C)CCc3ccc(O)c(O)c3)ccnc12` gave an IC50 of 11.9 µM.
For `Oc1ccc(C2CCN(c3ccnc4ccccc34)C2)cc1O` (centres undefined), the IC50 was 6.55 µM.
Work on `Oc1ccc(CCNc2ccnc3c(F)cccc23)cc1O` yielded an IC50 of 9.8 µM.
For `CN(CCCc1ccc(O)c(O)c1)c1c2ccccc2nc2ccccc12`, the IC50 was 40.1 µM.
Work on `CN(CCCc1ccc(O)c(O)c1)c1ccnc2ccccc12` yielded an IC50 of 10.3 µM.
Molecule `CN(CCc1ccc(O)c(O)c1)c1c2ccccc2nc2ccccc12` has an IC50 of 30 µM.
Work on `Oc1ccc(CCNc2ccnc3cc(Cl)ccc23)cc1O` yielded an IC50 of 14.8 µM.
`Oc1cccc(CCNc2ccnc3ccccc23)c1O` gave an IC50 of 16.5 µM.

Same assay, conditions: recombinant PfM18AAP, H-Glu-NHMec fluorogenic substrate cleavage; at 100 µM (top of the series)
For `COc1ccc(CCN(C)c2ccnc3cc(Cl)ccc23)cc1OC`, the inhibition was “inactive”.
In the case of `COc1cc(Br)c(CCNc2ccnc3ccccc23)cc1OC`, the inhibition is reported as “inactive”.
In the case of `COc1ccc(CCCNc2c3c(nc4ccccc24)CCCC3)cc1OC`, the inhibition is reported as “inactive”.
`Nc1c2ccccc2nc2ccccc12` was tested, and the inhibition was “inactive”.
`CCOc1ccc2nccc(NCCc3ccc(OC)c(OC)c3)c2c1` was tested, and the inhibition was “inactive”.
In the case of `COc1ccc(CCN(C)c2c3ccccc3nc3ccccc23)cc1OC`, the inhibition is reported as “inactive”.
In the case of `COc1ccc(CCNc2ccnc3c(C)cccc23)cc1OC`, the inhibition is reported as “inactive”.
`COc1cc(Br)c(CCNc2c3ccccc3nc3ccccc23)cc1OC` was tested, and the inhibition was “inactive”.
For `COc1ccc(CCCN(C)c2c3ccccc3nc3ccccc23)cc1OC`, the inhibition was “inactive”.
`Clc1c2c(nc3ccccc13)CCCC2` was tested, and the inhibition was “inactive”.
In the case of `CCN(CCc1ccc(OC)c(OC)c1)c1c2ccccc2nc2ccccc12`, the inhibition is reported as “inactive”.
`CCOc1ccc2nccc(N(C)CCc3ccc(OC)c(OC)c3)c2c1` was tested, and the inhibition was “inactive”.
In the case of `COc1ccc(C2CCN(c3ccnc4ccccc34)CC2)cc1OC`, the inhibition is reported as “inactive”.
For `COc1cc(Br)c(CCNc2c3c(nc4ccccc24)CCCC3)cc1OC`, the inhibition was “inactive”.
With `COc1ccc(CCNc2c3c(nc4ccc(C)cc24)CCCC3)cc1OC` the inhibition was “inactive”.
With `COc1ccc(CCNC(=O)c2cc(C)ccc2N)cc1OC` the inhibition was “inactive”.
With `COc1ccc(CCN(C)c2ccnc3c(C)cccc23)cc1OC` the inhibition was “inactive”.
In the case of `COc1ccc(C2CCN(c3ccnc4ccccc34)C2)cc1OC` (centres undefined), the inhibition is reported as “inactive”.
`COc1ccc(CCNc2cc(C)nc3ccccc23)cc1OC` was tested, and the inhibition was “inactive”.
With `COc1ccc(CCN(C)c2ncnc3ccccc23)cc1OC` the inhibition was “inactive”.
With `COc1ccc(CCNc2ccnc3cc(Cl)ccc23)cc1OC` the inhibition was “inactive”.
With `COc1ccc(CCN(C)c2ccnc3c(F)cccc23)cc1OC` the inhibition was “inactive”.
With `COc1ccc(CCNc2ccnc3c(F)cccc23)cc1OC` the inhibition was “inactive”.
`COc1ccc(CCNc2ncnc3ccccc23)cc1OC` was tested, and the inhibition was “inactive”.
`COc1ccc(CCN(C)c2cc(C)nc3ccccc23)cc1OC` was tested, and the inhibition was “inactive”.
